Activity calls are given as the source filed them. The calls are words filed in the database; no cut-off is given here. Where only a bound is given, the exact number is not on record here.

Data set [1] in a line: Drug uptake in Candida albicans CAF4-2 cytoplasmic extract assessed per 10^7 cells at 31.5 uM after 90 mins by SDS-PAGE in presence of 10 mM NaPB. Type of data set: ADME, Cytoplasm. The following applies: 1.5 h. The method in brief:
(§1)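 Wild-type or ssa2 cells were incubated with biotin-labeled peptide (31.5 µM) in 10 mM NaPB at 37°C for 5–90 min. Cell wall was extracted with 1% β-ME in ammonium carbonate (pH 8.0), 30 min at 37°C. Cytosol was obtained by glass-bead lysis with protease inhibitors. Extracts (10 µg/lane) were run on 16% Tricine SDS-PAGE, blotted, and detected with streptavidin-HRP. Amounts were quantified against peptide standards (0.06125–0.5 µg) and expressed per 10^7 cells.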

For data set [2], the system named is Candida albicans. Description: Drug uptake in Candida albicans CAF4-2 assessed as reduction of free drug in cell supernatant at 31.5 uM after 15 mins by slot blot assay. Type of data set: ADME, organism-based. The following applies: in vivo, 0.25 h. The method in brief: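 Early-log cells (1 x 10^8) were washed and suspended in 10 mM NaPB with biotin-labeled peptide (31.5 µM) for 5–90 min with shaking. After centrifugation at 4°C, supernatants were applied to PVDF by slot blot. The membrane was blocked in 3% milk/TBST, probed with streptavidin-HRP (1:1,000), and developed for remaining free peptide.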

Data set [3] deals with Candida albicans. Description: Drug uptake in Candida albicans CAF4-2 having ssa2delta mutation assessed as reduction of free drug in cell supernatant at 31.5 uM after 30 mins by slot blot assay. It counts as ADME, organism-based. The following applies: in vivo, 0.5 h. In short, it runs like this:
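Supernatant depletion: wt and ssa2 cells (1 x 10^8 in 1 ml 10 mM NaPB) incubated with 31.5 µM biotin-labeled peptide for 5–90 min with shaking. Cells pelleted at 4°C; 50 µl of supernatant slot-blotted onto PVDF, blocked with milk, probed with streptavidin-HRP. Buffer-only cells used as control.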

Data set [4] in a line: Drug uptake in Candida albicans CAF4-2 cytoplasm at 31.5 uM within 5 mins by SDS-PAGE in presence of 10 mM NaPB. Type of data set: ADME. The method in brief:
(§2)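 Cells in 10 mM NaPB with biotin-labeled peptide (31.5–32 µM) at 37°C for 5–90 min. After β-ME cell-wall extraction, cells bead-lysed at 4°C in NaPB with protease inhibitors; cytosol from 13,000 rpm spin. Cytosolic protein (10 µg/lane) on Tricine SDS-PAGE, streptavidin-HRP blot, quantitated against peptide standards.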

Data set [5] in a line: Drug uptake in Candida albicans CAF4-2 cell wall extract at 31.5 uM within 5 mins by SDS-PAGE in presence of 10 mM NaPB. Conditions: caf4-2, 5 min. It counts as ADME, cell-based. In short, it runs like this:
as §1

The nature of data set [6]: Drug uptake in Candida albicans CAF4-2 having ssa2delta mutation cytoplasmic extract assessed per 10^7 cells at 31.5 uM upto 30 mins by SDS-PAGE in presence of 10 mM NaPB. Type of data set: ADME, Cytoplasm. The following applies: 0.5 h. The method in brief:
as §2

A short description of data set [7]: Drug uptake in Candida albicans CAF4-2 cytoplasmic extract assessed per 10^7 cells at 31.5 uM within 15 mins by SDS-PAGE in presence of 10 mM NaPB. Type of data set: ADME, Cytoplasm. The following applies: 0.25 h. The method in brief: as §1
A short description of data set [8]: Drug uptake in Candida albicans CAF4-2 beta-ME extracted cell wall protein assessed per 10^7 cells at 31.5 uM within 5 mins by SDS-PAGE in presence of 10 mM NaPB. Type of data set: ADME, cell-based. In short, it runs like this: (§3)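 Early-log cells (1 x 10^8) washed and suspended in 10 mM NaPB with 31.5 µM biotin-labeled peptide at 37°C with shaking, sampled at timepoints to 90 min. Cell wall released with 1% β-ME in ammonium carbonate pH 8.0, 30 min, 37°C. Extract run on 16% Tricine SDS-PAGE (10 µg/lane), blotted, detected with streptavidin-HRP, quantitated against peptide standards.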

The nature of data set [9]: Drug uptake in Candida albicans CAF4-2 beta-ME extracted cell wall protein assessed per 10^7 cells at 31.5 uM within 15 mins by SDS-PAGE in presence of 10 mM NaPB. Type of data set: ADME, cell-based. The following applies: 0.25 h. The method in brief: as §3
Data set [10] deals with Candida albicans. Description: Candidacidal activity against Candida albicans CAF4-2 having ssa2delta mutation assessed as cell death below 31.5 uM treated for 1 hr measured after 48 hrs by microdilution plate assay. Type of data set: functional, organism-based. On the technique in general: Dilution methods test growth across graded concentrations, often in twofold steps.

Data set [11] relates to Candida albicans. Nature of the data set: Candidacidal activity against Candida albicans CAF4-2 having ssa1delta mutation after 3 hrs by radial diffusion assay. Type of data set: functional, organism-based. The method in brief:
(§4)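 Radial diffusion: C. albicans cells incorporated into underlay gels; peptides loaded into wells punched in the gel and incubated overnight. Clear-zone diameters (no growth) converted to cell death and plotted against peptide concentration. Means and SD of three independent experiments.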

For data set [12], the system named is Candida albicans. Description: Candidacidal activity against wild type Candida albicans CAF4-2 after 3 hrs by radial diffusion assay in presence of 100 mM NaPB. It counts as functional, organism-based. In short, it runs like this:
(§5)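 C. albicans cells grown in YNB were set into underlay gels. Peptides were loaded into punched wells and incubated overnight. Clear-zone diameters (10 units = 1 mm) were plotted against peptide concentration and converted to cell death. Incubation was in 10 mM or 100 mM NaPB. Means and SD from three independent experiments.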

The subject of data set [13] is Candida albicans. Description: Candidacidal activity against wild type Candida albicans CAF4-2 after 3 hrs by radial diffusion assay in presence of 10 mM NaPB. It counts as functional, organism-based. In short, it runs like this: as §5
In data set [14] the test system is Candida albicans. Description: Candidacidal activity against wild type Candida albicans CAF4-2 after 3 hrs by radial diffusion assay. Type of data set: functional, organism-based. The method in brief: as §5
The subject of data set [15] is Candida albicans. Nature of the data set: Candidacidal activity against Candida albicans CAF4-2 having ssa1delta mutation assessed as cell death at 31.5 uM treated for 1 hr measured after 48 hrs by microdilution plate assay. It counts as functional.
Data set [16] addresses Heat shock protein SSA2 (Candida albicans (strain SC5314 / ATCC MYA-2876) (Yeast)) (UniProt P46587). Nature of the data set: Binding affinity to Candida albicans AKRLIGRKFDDHE region of Ssa2 at 2 uM by chemiluminescence assay. The method in brief:
(§6)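 Overlapping Ssa2p peptides spotted on cellulose-β-alanine membranes; methanol rinse, TBS (pH 8.0) washes, 2 h blocking in albumin/biotin-free buffer at room temperature. Biotin-labeled peptide (2 µM) in blocking buffer, 3 h at room temperature, washed; streptavidin-HRP (1:20,000) 1 h; chemiluminescent detection and imaging. Repeatability confirmed by reprobing after regeneration (30 min, 50°C).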

Data set [17] deals with Candida albicans. Description: Candidacidal activity against wild type Candida albicans CAF4-2 assessed as cell death at 31.5 uM treated for 1 hr measured after 48 hrs by microdilution plate assay. Type of data set: functional.
For data set [18], the system named is Candida albicans. Description: Candidacidal activity against Candida albicans CAF4-2 having ssa2delta mutation after 3 hrs by radial diffusion assay. Type of data set: functional, organism-based. The method in brief:
as §4

Data set [19] relates to Candida albicans. Nature of the data set: Candidacidal activity against Candida albicans CAF4-2 having ssa1delta mutation assessed as cell death below 31.5 uM treated for 1 hr measured after 48 hrs by microdilution plate assay. It counts as functional, organism-based.
The target in data set [20] is Heat shock protein SSA2 (Candida albicans (strain SC5314 / ATCC MYA-2876) (Yeast)) (UniProt P46587). Description: Binding affinity to Candida albicans KRKNKKDISTNQR region of Ssa2 at 2 uM by chemiluminescence assay. The method in brief:
as §6

Data set [21] relates to Candida albicans. Nature of the data set: Candidacidal activity against Candida albicans CAF4-2 having ssa2delta mutation assessed as cell death at 31.5 uM treated for 1 hr measured after 48 hrs by microdilution plate assay. It counts as functional.
For data set [22], the system named is Candida albicans. Description: Candidacidal activity against wild type Candida albicans CAF4-2 at >62 uM after 3 hrs by radial diffusion assay. Type of data set: functional, organism-based. In short, it runs like this: as §5
For data set [23], the system named is Candida albicans. Nature of the data set: Candidacidal activity against wild type Candida albicans CAF4-2 assessed as cell death below 31.5 uM treated for 1 hr measured after 48 hrs by microdilution plate assay. It counts as functional, organism-based. In short, it runs like this:
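Candidacidal microdilution assay: 1 x 10^6 cells exposed to peptide for 1 h, diluted to quench, plated on YNB agar. Loss of viability = [1 − (colonies treated/colonies control)] x 100. Means and SD from three independent experiments.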

In data set [24] the test system is Candida albicans. Nature of the data set: Candidacidal activity against wild type Candida albicans CAF4-2 at >62 uM after 3 hrs by radial diffusion assay in presence of 100 mM NaPB. Type of data set: functional, organism-based. The method in brief: as §5

Chain of Heat shock protein SSA2 (Candida albicans (strain SC5314 / ATCC MYA-2876) (Yeast)) (P46587 whole entry): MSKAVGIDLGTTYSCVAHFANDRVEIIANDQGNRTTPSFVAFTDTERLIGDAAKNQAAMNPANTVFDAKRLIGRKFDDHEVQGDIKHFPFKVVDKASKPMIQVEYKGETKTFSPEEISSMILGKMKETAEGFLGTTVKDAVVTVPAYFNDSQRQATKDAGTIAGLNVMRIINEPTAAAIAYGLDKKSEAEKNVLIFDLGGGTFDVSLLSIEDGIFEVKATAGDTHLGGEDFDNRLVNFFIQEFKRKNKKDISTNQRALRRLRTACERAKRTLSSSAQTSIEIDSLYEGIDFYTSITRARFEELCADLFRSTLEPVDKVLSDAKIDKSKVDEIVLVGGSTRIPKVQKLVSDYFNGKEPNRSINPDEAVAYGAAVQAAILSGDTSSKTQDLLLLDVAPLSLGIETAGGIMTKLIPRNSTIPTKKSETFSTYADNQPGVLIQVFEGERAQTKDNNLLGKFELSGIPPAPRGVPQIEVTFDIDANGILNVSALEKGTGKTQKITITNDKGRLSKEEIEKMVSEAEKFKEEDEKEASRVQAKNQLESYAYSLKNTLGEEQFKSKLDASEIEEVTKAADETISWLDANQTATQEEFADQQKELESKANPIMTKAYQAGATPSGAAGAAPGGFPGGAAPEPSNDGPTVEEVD

As to H-AKRHHGYKRKFH-OH [listing 1 of 2 here], the Drug uptake in [1] is 0.2 µg; in the data set with Candida albicans [2] it was “Active”; with Candida albicans [3] it was “Active”; in data set [4], “Active”; in data set [5], “Active”; in [6], below 0.2 µg. The Drug uptake was 0.26 µg in [7], 0.1 µg in data set [8] and “Active” in data set [9].

Turning to H-AKRHHGYKRKFH-OH [listing 2 of 2 here], the result in the data set with Candida albicans [10], in the data set with Candida albicans [12], in the data set on Candida albicans [18] and in the data set with Candida albicans [19] was inactive. For the same substance, the result (in the data set on Candida albicans [11]; in the data set with Candida albicans [13]; in the data set with Candida albicans [14]; in data set [16]; in [20]) was Active. Moreover, the Activity stood at 90% in the data set on Candida albicans [15], 90% in the data set on Candida albicans [17] and 76% with Candida albicans [21].

On to H-AQRHHGYKRQFH-OH [listing 1 of 2 here], for which the Drug uptake amounted to 0.15 µg in [8] and 0.2 µg in [9].

On to H-AQRHHGYKRQFH-OH [listing 2 of 2 here], for which the outcome in the data set on Candida albicans [22] and with Candida albicans [13] was Active. The outcome (with Candida albicans [10]; in the data set on Candida albicans [11]; in the data set with Candida albicans [12]; in the data set with Candida albicans [14]; in [16]; in the data set on Candida albicans [18]) was inactive. For the same substance, the outcome (in the data set with Candida albicans [19]; in data set [20]; with Candida albicans [23]; in the data set on Candida albicans [24]) was inactive. Besides, the Activity in the data set with Candida albicans [15], in the data set with Candida albicans [17] and in the data set on Candida albicans [21] was below 10% each time.

(Values after ChEMBL document CHEMBL1255233, “The P-113 fragment of histatin 5 requires a specific peptide sequence for intracellular translocation in Candida albicans, which is independent of cell wall binding” (Antimicrob Agents Chemother, 2008).)
